# Most compounds without a hit are left out; they make up all but 2.5% or so of the library.
# Rce1 inhib – yeast Ras-converting enzyme inhibition | yeast membranes, quenched prenylated peptide cleavage fluorescence | calls only | actives 0.27% (n = 290,000) | AID 2563;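 active means fall in fluorescence gain of 50% or more versus controls, with final raw signal at or below 3038400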;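 further: plate controls were neutral control wells for no effect and wells lacking membranes for full effect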
# Target sequence (Q03530 whole entry, looked up): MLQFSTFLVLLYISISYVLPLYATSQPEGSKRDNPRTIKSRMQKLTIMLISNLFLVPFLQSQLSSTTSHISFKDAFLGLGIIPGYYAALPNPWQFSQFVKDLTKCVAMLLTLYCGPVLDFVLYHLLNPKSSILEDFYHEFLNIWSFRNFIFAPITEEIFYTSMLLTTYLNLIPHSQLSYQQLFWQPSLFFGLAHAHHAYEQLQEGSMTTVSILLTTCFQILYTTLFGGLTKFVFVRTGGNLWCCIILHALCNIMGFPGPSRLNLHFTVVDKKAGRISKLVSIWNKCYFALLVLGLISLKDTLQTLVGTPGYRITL
# MEKK2mut PB1 HTS – signal of MEK5 binding to mutant human MEKK2 PB1 domain; bead flow cytometry, Alexa488-MEK5 binding to MEKK2 mutant; AID 1530; percent response, % at 10 µM; actives 0.35% (n = 290,000); in the data active means percent response above about 24%, passing the limit was not always enough
# MEKK2wt PB1 HTS – raises or lowers MEK5 binding to wildtype human MEKK2 PB1 domain; bead flow cytometry, Alexa488-MEK5 binding to MEKK2 WT; actives lie on both sides; actives 1.1% (n = 290,000); binding response (% of control), % at 10 µM; Q9Y2U5; in the data active means binding response below about 67% or above about 130%
# MEKK3 PB1 HTS – modulators (inhibitors or enhancers) of MEK5 binding to human MEKK3 PB1 domain | AID 1529 | bead-based flow cytometry, Alexa488-MEK5 binding to MEKK3; actives lie on both sides; 0 = blocked by unlabeled MEK5, 100 = vehicle | Q99759 | binding response (% of control), % at 10 µM | actives 1.4% (n = 290,000);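 active means binding response more than 3 SD above or below the average of its plate-row segment, actives on both sides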;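 further: Alexa488 bead fluorescence after subtracting the streptavidin-only scavenger bead signal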
# T cell modulator – T cell immune modulators affecting CD8 T cell-vesicle binding. 2C CD8+ T cell-vesicle binding, flow cytometry; hits give low values. response (vesicle binding), % at 7 µM. actives 0.068% (n = 330,000);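 active means response, share of CD8 T cells binding vesicles, and their 90th percentile fluorescence all below set limits, cut at about 80% in these data, passing the limit was not always enough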;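 further: values below 100% mean blocked vesicle binding to the CD8+ T cells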
#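 material = purified 2C TCR transgenic mouse naive CD8+ T cells | controls = Unloaded micro-vesicles (low), QL9 vesicles with 0.7% DMSO (high) | detection = cytometric PE anti-B7-1 and Alexa647 anti-CD8 signals after 1% paraformaldehyde fixation | incubation = binding step 1.5 h, 37 °C, antibody labelling 20 min, ice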
# UCH37 inh – blocks the human deubiquitinase UCH37; actives 0.33% (n = 330,000); Q9Y5K5; purified proteasome/UCH37, Ub-AMC cleavage fluorescence; AID 588478; inhibition, % (test concentration not listed);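 active means mean inhibition over replicate wells above about 20%, limit read from the data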;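 further: 0% = compound-free wells with enzyme and 100% = wells lacking proteasome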
# Target sequence (Q9Y5K5 whole entry, looked up): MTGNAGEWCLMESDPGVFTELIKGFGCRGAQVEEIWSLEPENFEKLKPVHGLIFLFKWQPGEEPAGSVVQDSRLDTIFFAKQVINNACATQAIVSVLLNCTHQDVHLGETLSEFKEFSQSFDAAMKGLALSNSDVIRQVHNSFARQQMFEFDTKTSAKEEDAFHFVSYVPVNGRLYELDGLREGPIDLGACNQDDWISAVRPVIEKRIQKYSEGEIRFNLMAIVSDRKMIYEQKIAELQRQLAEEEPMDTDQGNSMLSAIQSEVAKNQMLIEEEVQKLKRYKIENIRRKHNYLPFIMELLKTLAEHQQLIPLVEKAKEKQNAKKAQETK
#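 Reagent: Ub-AMC substrate; assay system: Proteasome-associated human UCH37 deubiquitinase; controls: no-proteasome and no-compound wells; read-out: % inhibition of Ub-AMC cleavage fluorescence; timing: 30 min preincubation with enzyme, 25 min cleavage at room temperature; signal: AMC fluorescence from Ub-AMC cleavage, excitation 355 nm, emission 460 nm; buffer or medium: Tris-HCl pH 7.4 plus ovalbumin, ATP-MgCl2, DTT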
# * marks the source's active call; other numbers are inactive results; i = inactive; x = no result given; + = active, no number; [ ] = remark or other dose.
SMILES,Rce1 inhib,MEKK2mut PB1 HTS,MEKK2wt PB1 HTS,MEKK3 PB1 HTS,T cell modulator,UCH37 inh
CC(=O)Nc1ccccc1NC(=O)c1cccc2ccccc12,i,-2,85,80,323,2
Cc1ccc(C(=O)c2c3ccccc3[n+]([O-])n2CCO)cc1,+,x,x,x,171,6
CN(C)/C=C1\N=C(c2ccccc2)OC1=O,i,-5,93,101,487,20*
COCCCNC(=S)NCCNc1nc2cc(C)cc(C)c2cc1C#N,+,0,97,103,268,-45
CCN(CC)CCN(C(=O)c1ccc2c(c1)CCCC2)c1nc2ccc(C)cc2s1,i,31*,148*,108,276,1
Fc1ccccc1SCc1nnc(-c2ccccc2Br)o1,i,-5,94,98,191,32*
CCCCOc1ccc(C(=O)Nn2c(-c3cccs3)nc3ccccc3c2=O)cc1,+,-2,95,95,i,-421
COc1cc(C=NNC(=O)C2c3ccccc3Oc3ccccc32)ccc1O,x,x,x,x,x,-1
CC1CCc2c(sc(NC(=O)COC(=O)c3ccccc3NCc3ccco3)c2C#N)C1 (stereo not drawn),+,5,99,101,434,-477
COc1ccc(C(O)=C(C#N)c2nc3ccccc3n2C)cc1OC,x,x,x,x,x,10
COc1cc(C2C(C(=O)OC(C)C)=C(C)Nc3[nH]c(=O)[nH]c(=O)c32)ccc1O (stereo not drawn),i,-16,70*[inhibitor],61*[inhibitor],284,2
c1ccc(N/N=C2\CCCc3ccccc32)nc1,i,2,99,101,289,x
Clc1ccc(Oc2cccc(C=Nn3cnnc3)c2)cc1,x,x,x,x,x,1
CCN(C(=O)c1cc2c(=O)[nH]c3ccc(C)cc3c2s1)c1cccc(C)c1,i,28,113,127,0.0*,-19
O=C(NN=Cc1ccncc1)c1cc(-c2ccc(Br)s2)[nH]n1,x,x,x,x,x,1
O=C(CCNC(=O)c1ccccc1Cl)Nc1ccc(Br)c(C(F)(F)F)c1,i,-2,103,101,155,24*
O=c1c(-c2nnc(SCc3ccc(Cl)c(Cl)c3)o2)cccn1Cc1ccccc1,+,-1,93,98,661,i
COc1cccc(NC(=O)Nc2ccc3nc(C)c(C)nc3c2)c1,x,0,103,102,73*,x
CCOC(=O)c1sc(NC(=O)CSc2ncn[nH]2)c(C#N)c1C,i,5,107,104,15*,8
Oc1ccccc1Nc1nc(NCc2ccco2)c2ccccc2n1,i,15,117,103,207,x
COc1cccc(OC)c1-c1nnc(-c2cn(C)c3ccccc23)o1,i,2,102,102,33*,-8
COC(=O)c1ccnc(SCC(=O)c2ccccc2)c1,i,0,98,99,386,1
N#C/C(C(=O)c1ccccc1)=C1/SC=C(N)N1c1ccccc1,x,-30,4.0*[inhibitor],2.0*[inhibitor],x,x
CCOCCCNC(=S)NCCCNc1nc2c(C)cc(C)cc2cc1C#N,x,-9,91,94,x,-32
Cc1nc2nc(SCC(=O)NCCCN3CCCCCC3)nn2c(C)c1Cc1ccccc1,x,34*,190*,110,185,2
SMILES,Rce1 inhib,MEKK2mut PB1 HTS,MEKK2wt PB1 HTS,MEKK3 PB1 HTS,T cell modulator,UCH37 inh
N=C(N)c1ccc(/C=C/c2ccc(C(=N)N)cc2O)cc1,+,-11,95,66,286,-27
CC(/C=C/c1ccccc1)=NNC(=O)Cn1nnc(N)n1,x,x,x,x,x,1
Cn1cccc1-c1cc(C(=O)NN=Cc2ccc(Cl)cc2)[nH]n1,x,x,x,x,x,0
Cc1c(C(=O)NCCN2C(=O)S/C(=C\c3cccnc3)C2=O)cccc1[N+](=O)[O-],i,2,102,101,19*,8
OCCCNCc1ccc(N(c2ccccc2)c2ccccc2)cc1,i,33*,141*,105,322,-1
O=[N+]([O-])c1ccc(N/N=C/c2sc(N3CCOCC3)nc2-c2ccccc2)c(S(=O)(=O)Nc2ccccc2Cl)c1,x,63*,x,91,x,x
CNC(=O)COC(=O)CNC(=O)c1cc(Cl)cc([N+](=O)[O-])c1,i,-2,115,127,168,4
CS(=O)(=O)c1ccc(C(=O)OCC(=O)NC(=O)Cc2ccccc2)cc1,i,x,x,x,265,0
COc1cc(C=Nn2cnnc2)ccc1OCC(=O)Nc1ccc(C)cc1,x,x,x,x,x,-1
Cc1cc(C)n2cc(CSC3=NCCS3)nc2n1,+,4,104,100,226,-30
C[C@]12CCC(O)CC1=CCC1C2CC[C@]2(C)C(=NNC(N)=S)CCC12 (stereo partly drawn),x,x,x,x,x,3
O=C(NCCc1cccnc1)c1cc(COc2ccc(F)cc2Cl)on1,+,-3,105,102,363,x
COc1ccc(Cl)cc1NC(=O)CC(C)=NNC(=O)c1ccc(O)cc1,x,x,x,x,x,3
CC1CN(C(=O)CCc2cc(C(C)(C)C)c(O)c(C(C)(C)C)c2)CC(C)O1 (stereo not drawn),i,6,109,102,331,-2
COc1ccc(OC)c(CCNC(=O)CCc2cn(C)c3ccccc23)c1,i,5,105,107,201,1
O=C(OCCOc1ccccc1)c1cccc(S(=O)(=O)N2CCOCC2)c1,x,x,x,x,277,4
c1cc(N2CCCC2)ccc1C(c1nnnn1C1CCCCC1)N1CCOCC1 (stereo not drawn),i,2,-5.0*,96,516,2
S=c1[nH]nc(COc2ccccc2)n1N=Cc1cccs1,x,x,x,x,x,2
O=C(/C=C/c1cccc(O)c1)c1ccc(N2CCOCC2)cc1,i,-15,-4.0*,85,357,10
CN(C)c1ccc(C=NNC(=O)c2ccccc2Cl)cc1,x,x,x,x,x,9
O=C(c1cccnc1)N1N=C(c2cccs2)CC1c1ccc(F)cc1 (stereo not drawn),i,-9,89,86,362,7
Cc1ccc(CNC(=O)c2cc3c(s2)CS(=O)(=O)C3)cc1,i,-17,0.0*[inhibitor],2.0*[inhibitor],299,2
Cc1cc(=O)c2cc3nc(-c4cccnc4)oc3c(Br)c2o1,i,-6,90,92,0.0*,-5
Cc1ccc(SCc2nc3ccccc3n2CC(=O)Nc2ccccc2)cc1,i,4,100,98,598,3

# High-throughput results (PubChem)
